Results on five compounds are retold here after ChEMBL document CHEMBL1141290, “Lipoxazolidinones A, B, and C: antibacterial 4-oxazolidinones from a marine actinomycete isolated from a Guam marine sediment” (2007).

Holding throughout (format): functional
One assay has as its system Escherichia coli. Briefly: Antimicrobial activity against Escherichia coli ATCC 25922 after 14 to 16 hrs by serial micro-broth dilution method. In outline: (§1)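 MIC by serial broth microdilution following NCCLS standards, in cation-adjusted Mueller-Hinton broth. Final inoculum ~5 × 10^5 CFU/mL. Plates incubated at 35 °C for 14–16 h without CO2.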
A general note: Broth dilution looks for growth in wells or tubes with falling amounts of substance.

Assay [1] has as its system Streptococcus pneumoniae. Briefly: Antimicrobial activity against penicillin-sensitive Streptococcus pneumoniae ATCC 49619 after 14 to 16 hrs by serial microbroth dilution method. The method in brief: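 MIC by NCCLS serial broth microdilution in cation-adjusted Mueller-Hinton broth II with lysed horse blood. Final inoculum ~5 × 10^5 CFU/mL. Incubated at 35 °C for 14–16 h in a CO2 incubator.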

The test system of a further assay is Enterococcus faecalis. Briefly: Antimicrobial activity against vancomycin-sensitive Enterococcus faecalis ATCC 29212 after 14 to 16 hrs by serial microbroth dilution method. In outline:
as §1

Assay [2] has as its system Haemophilus influenzae. The experiment in a line: Antimicrobial activity against Haemophilus influenzae ATCC 49766 after 14 to 16 hrs by serial micro-broth dilution method. The method in brief:
(§2)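 MIC by serial broth microdilution per NCCLS, in Haemophilus Test Medium. Final inoculum ~5 × 10^5 CFU/mL. Plates incubated at 35 °C for 14–16 h in a CO2 incubator.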

Assay [3] relates to Staphylococcus aureus. Briefly: Antimicrobial activity against methicillin-resistant Staphylococcus aureus ATCC 43300 after 14 to 16 hrs by serial micro-broth dilution method. The method in brief:
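Broth microdilution MIC following NCCLS standards, using cation-adjusted Mueller-Hinton broth in ambient air without CO2. The final inoculum was about 5 × 10^5 CFU/mL.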

Assay [4] concerns Staphylococcus aureus. The experiment in a line: Antimicrobial activity against methicillin-sensitive Staphylococcus aureus ATCC 29213 after 14 to 16 hrs by serial micro-broth dilution method. The method in brief: as §1
For assay [5], the system named is Haemophilus influenzae. Briefly: Antimicrobial activity against Haemophilus influenzae ATCC 49247 after 14 to 16 hrs by serial micro-broth dilution method. In outline: as §2
Assay [6] deals with Staphylococcus epidermidis. Briefly: Antimicrobial activity against Staphylococcus epidermidis ATCC 700578 after 14 to 16 hrs by serial micro-broth dilution method. The method in brief:
as §1

Assay [7] has as its system Staphylococcus epidermidis. The experiment in a line: Antimicrobial activity against Staphylococcus epidermidis ATCC 700582 after 14 to 16 hrs by serial microbroth dilution method. The method in brief:
as §1

Assay [8] relates to Streptococcus pneumoniae. Briefly: Antimicrobial activity against penicillin-resistant Streptococcus pneumoniae ATCC 51915 after 14 to 16 hrs by serial micro-broth dilution method. The method in brief: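 Broth microdilution MIC following NCCLS standards, using cation-adjusted Mueller-Hinton broth II with lysed horse blood and incubation in a CO2 incubator. The final inoculum was about 5 × 10^5 CFU/mL.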

Values after ≈ are worked out from the molar mass of the structure shown.

As to `CCCCCCC/C(C)=C/C(=O)CC(=N)OC(CCCC)C(=O)O` (stereo not given), the MIC with Escherichia coli is above 32 µg/mL; in the assay with Streptococcus pneumoniae [1], above 32 µg/mL; against Enterococcus faecalis, 32 µg/mL (≈ 94.3 µM); in the assay on Haemophilus influenzae [2], above 32 µg/mL; against Staphylococcus aureus [3], above 32 µg/mL; in the assay with Staphylococcus aureus [4], 24 µg/mL (≈ 70.7 µM). Further, the MIC in the assay with Haemophilus influenzae [5] is above 32 µg/mL.

Take `CC(=O)NC[C@H]1CN(c2ccc(N3CCOCC3)c(F)c2)C(=O)O1` [LINEZOLID]: the MIC was above 32 µg/mL with Escherichia coli; 12 µg/mL (≈ 35.6 µM) with Haemophilus influenzae [2]; 1.5 µg/mL (≈ 4.45 µM) in the assay on Staphylococcus aureus [3]; 1 µg/mL (≈ 2.96 µM) in assay [6]; 1 µg/mL (≈ 2.96 µM) in assay [7]; 12 µg/mL (≈ 35.6 µM) against Haemophilus influenzae [5].

Take `CCCCCC/C(C)=C/C(=O)/C=C1\NC(=O)C(CCCC)O1` (stereo not given) [LIPOXAZOLIDINE C]: the MIC against Escherichia coli was above 32 µg/mL; in the assay on Streptococcus pneumoniae [1], 10 µg/mL (≈ 32.5 µM); in the assay with Enterococcus faecalis, 2 µg/mL (≈ 6.51 µM); against Haemophilus influenzae [2], 5 µg/mL (≈ 16.3 µM); in the assay on Staphylococcus aureus [3] it was 3 µg/mL (≈ 9.76 µM); in the assay with Staphylococcus aureus [4] it was 4 µg/mL (≈ 13 µM). The compound further registered an MIC in the assay on Haemophilus influenzae [5] of 16 µg/mL (≈ 52 µM).

With `CCCCCCC/C(C)=C/C(=O)/C=C1\NC(=O)C(CCCC)O1` (stereo not given) [LIPOXAZOLIDINONE A], the MIC is above 32 µg/mL against Escherichia coli; 2.6 µg/mL (≈ 8.09 µM) in the assay on Streptococcus pneumoniae [1]; 1 µg/mL (≈ 3.11 µM) in the assay on Enterococcus faecalis; 12 µg/mL (≈ 37.3 µM) in the assay on Haemophilus influenzae [2]; 4.7 µg/mL (≈ 14.6 µM) with Streptococcus pneumoniae [8]; 1 µg/mL (≈ 3.11 µM) with Staphylococcus aureus [3]. For the same compound, the MIC in assay [6] is 0.5 µg/mL (≈ 1.56 µM); in the assay with Staphylococcus aureus [4], 0.9 µg/mL (≈ 2.8 µM); in [7], 0.5 µg/mL (≈ 1.56 µM); against Haemophilus influenzae [5] it was 12 µg/mL (≈ 37.3 µM).

`CCCCCCC/C(C)=C/C(=O)/C=C1\NC(=O)C(CCCCC)O1` (stereo not given) [LIPOXAZOLIDINONE B]: the MIC in the assay with Escherichia coli was above 32 µg/mL; against Streptococcus pneumoniae [1], 8 µg/mL (≈ 23.8 µM); in the assay on Enterococcus faecalis it was 3 µg/mL (≈ 8.94 µM); against Haemophilus influenzae [2], 16 µg/mL (≈ 47.7 µM); against Streptococcus pneumoniae [8], 6 µg/mL (≈ 17.9 µM); in the assay on Staphylococcus aureus [3], 1.5 µg/mL (≈ 4.47 µM). Further, the MIC in assay [6] was 1.3 µg/mL (≈ 3.87 µM); against Staphylococcus aureus [4], 6 µg/mL (≈ 17.9 µM); in assay [7] it was 0.8 µg/mL (≈ 2.38 µM); against Haemophilus influenzae [5], 12 µg/mL (≈ 35.8 µM).
